Laboratory results published in ChEMBL document CHEMBL1770101, “Synthesis, anti-inflammatory activity and COX-1/COX-2 inhibition of novel substituted cyclic imides. Part 1: Molecular docking study” (Eur J Med Chem, 2011).

What was measured:
[1] = target: T1, Prostaglandin G/H synthase 1 (Ovis aries, UniProt P05979); experiment: Inhibition of ovine COX1 after 5 mins by enzyme immunoassay
T1 sequence (P05979 whole entry): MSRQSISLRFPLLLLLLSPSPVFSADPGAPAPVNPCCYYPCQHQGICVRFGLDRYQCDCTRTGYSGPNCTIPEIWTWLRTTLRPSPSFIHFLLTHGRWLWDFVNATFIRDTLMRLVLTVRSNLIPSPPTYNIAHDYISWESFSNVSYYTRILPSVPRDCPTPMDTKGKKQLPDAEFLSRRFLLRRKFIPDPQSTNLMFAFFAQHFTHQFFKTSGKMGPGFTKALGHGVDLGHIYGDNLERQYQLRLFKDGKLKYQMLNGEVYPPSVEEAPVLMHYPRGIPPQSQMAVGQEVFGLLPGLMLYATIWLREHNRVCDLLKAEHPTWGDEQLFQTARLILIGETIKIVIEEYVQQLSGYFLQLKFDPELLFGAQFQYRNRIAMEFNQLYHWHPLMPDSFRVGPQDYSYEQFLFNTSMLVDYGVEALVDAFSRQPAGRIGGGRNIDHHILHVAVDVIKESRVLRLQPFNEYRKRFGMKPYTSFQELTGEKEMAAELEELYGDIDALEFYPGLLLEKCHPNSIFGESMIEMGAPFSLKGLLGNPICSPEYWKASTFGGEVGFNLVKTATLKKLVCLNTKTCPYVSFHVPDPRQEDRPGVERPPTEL

[2] = test system: Rattus norvegicus; experiment: Antiinflammatory activity in Sprague-Dawley rat assessed as inhibition of carrageenan-induced paw edema at 100 mg/kg, ip after 1 hr by plethysmometer; format: functional; settings: route intraperitoneal
Summary of the method: (§1)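 Male Sprague-Dawley rats (250 g), fasted at least 16 h with free access to water, six per group. Test compound given IP at 100 mg/kg as 1 mL suspension in 0.5% methyl cellulose.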

[3] = test system: Rattus norvegicus; experiment: Antiinflammatory activity in Sprague-Dawley rat assessed as inhibition of carrageenan-induced paw edema at 100 mg/kg, ip after 2 hrs by plethysmometer; format: functional; settings: route intraperitoneal; summary of the method: as §1
[4] = test system: Rattus norvegicus; experiment: Antiinflammatory activity in ip dosed Sprague-Dawley rat assessed as inhibition of carrageenan-induced paw edema after 2 hrs by plethysmometer; format: functional
Summary of the method: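 Male Sprague-Dawley rats (250 g), fasted at least 16 h with water available, six per group. Compounds dosed IP as 1 mL suspension in 0.5% methyl cellulose. Paw volume measured by water displacement plethysmometer before and after treatment. % inhibition = (1 − D/C) × 100 versus controls.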

Compound | IC50 [1] | inhibition in vivo at 100 mg/kg [2] | inhibition in vivo at 100 mg/kg [3] | ED50 [4]
O=C1c2cccc3cccc(c23)C(=O)N1c1cc(Cl)c(Cl)c(Cl)c1 | > 100 µM | 79% | 88% | 115 mg/kg
O=C1CCC(=O)N1c1cc(Cl)c(Cl)c(Cl)c1 | > 100 µM | 30% | 33% | –
O=C1[C@H]2CC=CC[C@H]2C(=O)N1c1cc(Cl)c(Cl)c(Cl)c1 | > 100 µM | – | – | –
O=C1c2nccnc2C(=O)N1c1cc(Cl)c(Cl)c(Cl)c1 | > 100 µM | 47% | 73% | 175 mg/kg
O=C1c2ccccc2C(=O)N1c1cc(Cl)c(Cl)c(Cl)c1 | > 100 µM | 49% | 70% | 172 mg/kg
O=C1c2ccc([N+](=O)[O-])cc2C(=O)N1c1cc(Cl)c(Cl)c(Cl)c1 | 36.1 µM | 79% | 79% | 122 mg/kg
Cc1ccc2c(c1)C(=O)N(c1cc(Cl)c(Cl)c(Cl)c1)C2=O | > 100 µM | 36% | 65% | 183 mg/kg
CC(C)(C)c1ccc2c(c1)C(=O)N(c1cc(Cl)c(Cl)c(Cl)c1)C2=O | > 100 µM | 35% | 60% | 195 mg/kg
O=C1c2cc(Cl)c(Cl)cc2C(=O)N1c1cc(Cl)c(Cl)c(Cl)c1 | > 100 µM | 75% | 65% | 187 mg/kg
O=C1c2c(Cl)c(Cl)c(Cl)c(Cl)c2C(=O)N1c1cc(Cl)c(Cl)c(Cl)c1 | > 100 µM | 44% | 45% | 229 mg/kg
O=C1c2c(Br)c(Br)c(Br)c(Br)c2C(=O)N1c1cc(Cl)c(Cl)c(Cl)c1 | > 100 µM | – | – | –
COc1cc(-n2c(=O)c3ccccc3c3ccccc3c2=O)cc(OC)c1OC | > 100 µM | 86% | 84% | 120 mg/kg
O=c1c2ccccc2c2ccccc2c(=O)n1-c1cc(Cl)c(Cl)c(Cl)c1 | > 100 µM | 75% | 72% | 150 mg/kg
COc1cc(N2C(=O)C3C(C2=O)C2(Cl)C(Cl)=C(Cl)C3(Cl)C2(Cl)Cl)cc(OC)c1OC (stereo not drawn) | > 100 µM | 36% | 34% | –
O=C1C2C(C(=O)N1c1cc(Cl)c(Cl)c(Cl)c1)C1(Cl)C(Cl)=C(Cl)C2(Cl)C1(Cl)Cl (stereo not drawn) | > 100 µM | 23% | 37% | –
O=C(O)Cc1ccccc1Nc1c(Cl)cccc1Cl [DICLOFENAC] | – | 88% | 89% | 114 mg/kg

Now from value to compound, other results behind:

IC50 [1] | Compound | inhibition in vivo at 100 mg/kg [2] | inhibition in vivo at 100 mg/kg [3] | ED50 [4]
> 100 µM | COc1cc(N2C(=O)CCC2=O)cc(OC)c1OC | 20% | 40% | –
> 100 µM | COc1cc(N2C(=O)[C@H]3CC=CC[C@H]3C2=O)cc(OC)c1OC | – | – | –
> 100 µM | COc1cc(N2C(=O)c3nccnc3C2=O)cc(OC)c1OC | 72% | 84% | 123 mg/kg
> 100 µM | COc1cc(N2C(=O)c3ccccc3C2=O)cc(OC)c1OC | 43% | 67% | 185 mg/kg
40 µM | COc1cc(N2C(=O)c3ccc([N+](=O)[O-])cc3C2=O)cc(OC)c1OC | 87% | 94% | 105 mg/kg
> 100 µM | COc1cc(N2C(=O)c3ccc(C)cc3C2=O)cc(OC)c1OC | 84% | 94% | 107 mg/kg
> 100 µM | COc1cc(N2C(=O)c3ccc(C(C)(C)C)cc3C2=O)cc(OC)c1OC | 60% | 89% | 146 mg/kg
> 100 µM | COc1cc(N2C(=O)c3cc(Cl)c(Cl)cc3C2=O)cc(OC)c1OC | 59% | 80% | 186 mg/kg
> 100 µM | COc1cc(N2C(=O)c3c(Cl)c(Cl)c(Cl)c(Cl)c3C2=O)cc(OC)c1OC | – | 53% | 212 mg/kg
> 100 µM | COc1cc(N2C(=O)c3c(Br)c(Br)c(Br)c(Br)c3C2=O)cc(OC)c1OC | 42% | 55% | 213 mg/kg
> 100 µM | COc1cc(N2C(=O)c3cccc4cccc(c34)C2=O)cc(OC)c1OC | 86% | 91% | 117 mg/kg
